Results reported in ChEMBL document CHEMBL1150775, “Synthesis and evaluation of estrogen agonism of diaryl 4,5-dihydroisoxazoles, 3-hydroxyketones, 3-methoxyketones, and 1,3-diketones: a compound set forming a 4D molecular library” (J Med Chem, 2008).

Tests used:
Format in all cases: cell-based
[1] = biological target: T1, Estrogen receptor (Homo sapiens) (UniProt P03372); assay: Activation of human estrogen receptor alpha expressed in HEK293 cells at 10 uM in presence of ICI-182780 beta-galactosidase reporter gene assay relative to control
T1 sequence (whole entry): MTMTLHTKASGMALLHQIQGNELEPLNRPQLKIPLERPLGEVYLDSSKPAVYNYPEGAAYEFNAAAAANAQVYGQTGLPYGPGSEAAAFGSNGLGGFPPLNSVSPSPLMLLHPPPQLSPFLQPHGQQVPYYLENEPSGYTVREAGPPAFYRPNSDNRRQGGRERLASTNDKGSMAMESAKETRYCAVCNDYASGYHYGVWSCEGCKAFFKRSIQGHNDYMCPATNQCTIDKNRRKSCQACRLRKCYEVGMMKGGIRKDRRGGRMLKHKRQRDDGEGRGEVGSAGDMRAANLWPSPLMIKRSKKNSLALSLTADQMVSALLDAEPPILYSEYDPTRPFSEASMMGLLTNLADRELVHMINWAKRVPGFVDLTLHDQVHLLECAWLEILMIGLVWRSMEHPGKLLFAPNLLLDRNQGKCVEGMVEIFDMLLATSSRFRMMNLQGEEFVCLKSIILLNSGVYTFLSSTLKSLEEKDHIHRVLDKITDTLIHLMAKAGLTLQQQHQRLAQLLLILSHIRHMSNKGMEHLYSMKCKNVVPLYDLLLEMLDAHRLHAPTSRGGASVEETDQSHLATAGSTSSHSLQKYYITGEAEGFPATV
Procedure, shortened: (§1)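 Antagonism format: transfection as for the agonist assay (ERα or ERβ vector, ERE2-TATA-LUC, pCMVβ; 4 h). Medium then contained 10 µM compound plus 1000 nM ICI-182,780 or vehicle for 24 h. β-Gal-normalized luciferase given as fold activation relative to vehicle. Means ± SEM of ≥3 independent transfections.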

[2] = biological target: T1, Estrogen receptor (Homo sapiens); assay: Activation of human estrogen receptor alpha expressed in HEK293 cells at 10 uM beta-galactosidase reporter gene assay relative to control
Procedure, shortened: (§2)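 Luciferase reporter in transiently transfected HEK293 cells. Cells received 5 ng ERα or ERβ vector, ERE2-TATA luciferase reporter and pCMVβ by calcium phosphate for 4 h. Compound at 10 µM for 24 h in phenol-free medium with delipidated serum. β-Gal-normalized luciferase expressed as fold activation over vehicle (0.1% v/v). Means ± SEM of ≥3 transfections.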

[3] = biological target: T1, Estrogen receptor (Homo sapiens); assay: Activation of human estrogen receptor alpha expressed in HEK293 cells at 10 uM by beta-galactosidase reporter gene assay relative to 3,17 beta-estradiol
Procedure, shortened: (§3)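 HEK293 cells seeded a day ahead in phenol-free DMEM with 5% delipidated FBS. Calcium phosphate transfection for 4 h with 5 ng ERα or ERβ expression vector, 75 ng pERE2TATA-LUC reporter and 20 ng pCMVβ control. Test compound at 10 µM (vehicle 0.1% v/v) for 24 h. Luciferase normalized to β-galactosidase. Activity = 100% × (test − vehicle)/(10 nM E2 − vehicle). Mean of ≥3 independent transfections.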

[4] = biological target: Estrogen receptor beta (Homo sapiens) (UniProt Q92731); assay: Activation of human estrogen receptor beta expressed in HEK293 cells at 10 uM beta-galactosidase reporter gene assay relative to 3,17-beta-estradiol; procedure, shortened: as §3
Estrogen receptor beta (Homo sapiens), sequence (Q92731 whole entry): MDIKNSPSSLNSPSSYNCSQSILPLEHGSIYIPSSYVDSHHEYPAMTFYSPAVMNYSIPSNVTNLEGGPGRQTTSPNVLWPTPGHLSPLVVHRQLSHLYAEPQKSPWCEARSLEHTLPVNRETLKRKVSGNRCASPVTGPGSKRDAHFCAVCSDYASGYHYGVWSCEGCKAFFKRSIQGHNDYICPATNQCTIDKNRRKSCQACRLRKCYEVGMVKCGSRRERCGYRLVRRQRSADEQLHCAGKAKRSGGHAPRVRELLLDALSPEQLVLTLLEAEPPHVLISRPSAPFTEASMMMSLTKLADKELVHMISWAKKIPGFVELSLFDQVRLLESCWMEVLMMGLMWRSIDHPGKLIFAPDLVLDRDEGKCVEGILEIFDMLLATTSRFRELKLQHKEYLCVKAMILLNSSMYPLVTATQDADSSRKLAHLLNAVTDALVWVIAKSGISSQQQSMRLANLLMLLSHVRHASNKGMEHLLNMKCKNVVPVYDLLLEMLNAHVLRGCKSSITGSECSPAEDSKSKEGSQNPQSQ

[5] = biological target: Estrogen receptor beta (Homo sapiens) (UniProt Q92731); assay: Activation of human estrogen receptor beta expressed in HEK293 cells at 10 uM in presence of […] beta-galactosidase reporter gene assay relative to control; procedure, shortened: as §1
[6] = biological target: Estrogen receptor beta (Homo sapiens) (UniProt Q92731); assay: Activation of human estrogen receptor beta expressed in HEK293 cells at 10 uM beta-galactosidase reporter gene assay relative to control; procedure, shortened: as §2

SMILES	Activity [1]	Activity [2]	Activity [3]	Activity [4]	Activity [5]	Activity [6]
c1ccc(CCC2=NOC(CCc3ccccc3)C2)cc1 (single isomer, unassigned; 18b)	1	126	43.9%	-0.4%	–	–
COC(CC(=O)Cc1ccccc1)Cc1ccc2ccccc2c1 (racemic)	1.6	22.9	48.1%	4.7%	0.7	4.2
COC(CC(=O)Cc1cccc2ccccc12)Cc1cccc2ccccc12 (single isomer, unassigned; 64b)	1.1	26.1	23.9%	0.4%	–	–
O=C(CCc1ccccc1)CC(=O)Cc1ccccc1	1	8.7	24.3%	1.4%	–	–
CS(C)=C(C(=O)CCc1ccccc1)C(=O)c1ccccc1	–	–	-2.5%	3.3%	–	–
COc1cc2ccccc2cc1CC(CC(=O)Cc1ccc2ccccc2c1)OC (configuration not stated)	–	–	14.8%	2%	–	–
O=C(CCc1ccccc1)CC(O)Cc1ccc2ccccc2c1 (single isomer, unassigned; 57a)	–	–	12.4%	6.4%	–	–
c1ccc(CCC2=NOC(Cc3ccccc3)C2)cc1 (configuration not stated)	–	–	38.2%	1.3%	–	–
Fc1ccc(CC2CC(CCc3ccccc3)=NO2)cc1 (single isomer, unassigned)	–	–	28.9%	7.4%	–	–
c1ccc(CCC2CC(c3ccccc3)=NO2)cc1 (single isomer, unassigned; 10a)	–	–	22.8%	8.5%	–	–
O=C(Cc1ccccc1)CC(O)Cc1ccccc1 (configuration not stated)	–	–	8.4%	1.7%	–	–
COc1ccccc1CC(=O)CC(Cc1cccc2ccccc12)OC (single isomer, unassigned; 63a)	–	–	0%	0%	–	–
COc1ccccc1CC(CC(=O)Cc1ccc2ccccc2c1)OC (single isomer, unassigned)	–	–	0.3%	0.3%	–	–
O=C(CCc1ccccc1)CC(O)CCc1ccccc1 (configuration not stated)	–	–	16.2%	1%	–	–
COC(CCc1ccccc1)CC(=O)c1ccccc1 (configuration not stated)	–	–	38.1%	25.8%	–	–
COc1ccccc1CC(=O)CC(Cc1ccc2ccccc2c1)OC (single isomer, unassigned; 66a)	–	–	3.5%	-0.5%	–	–
c1ccc(CCCC2=NOC(Cc3ccccc3)C2)cc1 (configuration not stated)	–	–	31.3%	13.6%	–	–
O=C(CCCc1ccccc1)CC(O)c1ccccc1 (single isomer, unassigned; 24a)	–	–	91.4%	147%	–	–
c1ccc(CCC2CC(Cc3ccccc3)=NO2)cc1 (configuration not stated)	–	–	7%	1.2%	–	–
c1ccc(CC2=NOC(c3ccccc3)C2)cc1 (configuration not stated)	–	–	19.6%	34.4%	–	–
Oc1ccc(CCC2=NOC(Cc3ccccc3)C2)cc1 (single isomer, unassigned)	–	–	24.3%	41.5%	–	–
c1ccc(CCC2=NOC(Cc3ccc4ccccc4c3)C2)cc1 (single isomer, unassigned; 53b)	–	–	13%	3.8%	–	–
O=C(CC(=O)c1ccccc1)Cc1ccccc1	–	–	5.4%	9.7%	–	–
Oc1ccccc1CCC1=NOC(Cc2ccccc2)C1 (single isomer, unassigned)	–	–	39.7%	30.5%	–	–
COC(CC(=O)CCc1ccccc1)Cc1cccc2ccccc12 (configuration not stated)	–	–	35.5%	2%	–	–
c1ccc(CCCC2=NOC(CCc3ccccc3)C2)cc1 (configuration not stated)	–	–	67.6%	15.5%	–	–
